Reference: ChEMBL document CHEMBL1136326, “New benzylidenethiazolidinediones as antibacterial agents” (2003)
≈ marks a conversion by molar mass, not a printed value.

Columns and labels:
Type in all cases: functional
[1] = Minimal inhibitory concentration (antibacterial activity) against […] ERY2 (SPNE)
In short: (§1)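 Broth microdilution in cation-adjusted Mueller Hinton broth. Compounds in DMSO were diluted 1:10 with water to a 256 ug/mL solution, then serially 2-fold diluted, giving 0.06 to 64 μg/mL. Inoculum about 1 × 10^6 cfu/mL. Incubation at 35 C for 24 h. MIC is the lowest concentration that inhibits visible growth.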

Staphylococcus aureus = experiment: Minimal inhibitory concentration (antibacterial activity) against Staphylococcus aureus Oxford (SAUR); in short: as §1
Enterococcus faecalis = experiment: Minimal inhibitory concentration (antibacterial activity) against Enterococcus faecalis 7 (EFAE); in short: as §1
[2] = Streptococcus pneumoniae, read-out: MIC
[3] = Staphylococcus aureus, read-out: MIC
[4] = Enterococcus faecalis, read-out: MIC

SMILES | MIC [1, 2] | MIC (Staphylococcus aureus; [3]) | MIC (Enterococcus faecalis; [4]) | MIC [1] | MIC (Staphylococcus aureus) | MIC (Enterococcus faecalis)
CCCc1c(OCC(O)COc2ccc(/C=C3\CC(=O)NC3=O)cc2)ccc(Cl)c1Cl (centres undefined) | 64 µg/mL (≈ 138 µM) | > 64 µg/mL | 64 µg/mL (≈ 138 µM) |  |  | 
CCCc1c(OCC(O)COc2ccc(CC3SC(=O)NC3=O)cc2)ccc(Cl)c1Cl (centres undefined) | 8 µg/mL (≈ 16.5 µM) | 8 µg/mL (≈ 16.5 µM) | 16 µg/mL (≈ 33 µM) |  |  | 
CCCc1c(OCC(=O)COc2ccc(/C=C3\SC(=O)NC3=O)cc2)ccc(Cl)c1Cl | > 64 µg/mL | > 64 µg/mL | > 64 µg/mL |  |  | 
CCCc1c(OCC(O)COc2ccc(/C=C3\OC(=O)NC3=O)cc2)ccc(Cl)c1Cl (centres undefined) | 32 µg/mL (≈ 68.6 µM) | 16 µg/mL (≈ 34.3 µM) | 16 µg/mL (≈ 34.3 µM) |  |  | 
Cc1ccccc1OCC(O)COc1ccc(/C=C2\SC(=O)NC2=O)cc1 (centres undefined) | 32 µg/mL (≈ 83 µM) | 64 µg/mL (≈ 166 µM) | > 64 µg/mL |  |  | 
O=C1NC(=O)/C(=C/c2ccc(OCC(O)COc3ccccc3)cc2)S1 (centres undefined) | 64 µg/mL (≈ 172 µM) | > 64 µg/mL | > 64 µg/mL |  |  | 
O=C1NC(=O)/C(=C/c2ccc(OCC(O)COc3ccc(Cl)c(Cl)c3)cc2)S1 (centres undefined) | > 64 µg/mL | > 64 µg/mL | > 64 µg/mL |  |  | 
CCCc1cc(Cl)c(Cl)cc1OCC(O)COc1ccc(/C=C2\SC(=O)NC2=O)cc1 (centres undefined) | 4 µg/mL (≈ 8.29 µM) | 8 µg/mL (≈ 16.6 µM) | 8 µg/mL (≈ 16.6 µM) |  |  | 
CCCc1c(OC[C@@H](O)COc2ccc(/C=C3\SC(=O)NC3=O)cc2)ccc(Cl)c1Cl | 2 µg/mL (≈ 4.15 µM) | 2 µg/mL (≈ 4.15 µM) | 4 µg/mL (≈ 8.29 µM) |  |  | 
CCCc1c(OC[C@H](O)COc2ccc(/C=C3\SC(=O)NC3=O)cc2)ccc(Cl)c1Cl | 1 µg/mL (≈ 2.07 µM) | 1 µg/mL (≈ 2.07 µM) | 64 µg/mL (≈ 133 µM) |  |  | 
CCCc1c(OCCCOc2ccc(/C=C3\SC(=O)NC3=O)cc2)ccc(Cl)c1Cl | > 64 µg/mL | > 64 µg/mL | > 64 µg/mL |  |  | 
CCCc1c(OCC(O)COc2ccc(/C=C3\NC(=O)NC3=O)cc2)ccc(Cl)c1Cl (centres undefined) | 4 µg/mL (≈ 8.6 µM) | 4 µg/mL (≈ 8.6 µM) | 4 µg/mL (≈ 8.6 µM) |  |  | 
CCCc1c(OCC(N)COc2ccc(/C=C3\SC(=O)NC3=O)cc2)ccc(Cl)c1Cl (centres undefined) | 2 µg/mL (≈ 4.15 µM) | 16 µg/mL (≈ 33.2 µM) | 32 µg/mL (≈ 66.5 µM) |  |  | 
CCCc1ccccc1OCC(O)COc1ccc(/C=C2\SC(=O)NC2=O)cc1 (centres undefined) | 2 µg/mL (≈ 4.84 µM) | 16 µg/mL (≈ 38.7 µM) | > 64 µg/mL |  |  | 
CCc1ccccc1OCC(O)COc1ccc(/C=C2\SC(=O)NC2=O)cc1 (centres undefined) | 16 µg/mL (≈ 40.1 µM) | 16 µg/mL (≈ 40.1 µM) | 32 µg/mL (≈ 80.1 µM) |  |  | 
O=C1NC(=O)/C(=C/c2ccc(OCC(O)COc3ccc(Cl)c(Cl)c3Cl)cc2)S1 (centres undefined) | > 64 µg/mL | > 64 µg/mL | > 64 µg/mL |  |  | 
CCCc1c(OCC(O)COc2ccc(/C=C3\SC(=O)N(C)C3=O)cc2)ccc(Cl)c1Cl (stereo in doubt; 6) |  |  |  | >64 µg/mL | >64 µg/mL | >64 µg/mL
CCCc1c(OCC(O)COc2ccc(/C=C3\SC(=O)N(C)C3=O)cc2)ccc(Cl)c1Cl (stereo in doubt; 12) |  |  |  | 1 µg/mL (≈ 2.01 µM) | 8 µg/mL (≈ 16.1 µM) | 4 µg/mL (≈ 8.06 µM)
